RGS4 inh: inhibitors of human RGS4 | P49798 | HEK293 M3R/RGS4 inducible, Fluo-4 calcium flux; active compounds read high; triggered by carbachol at its EC20 | B-score at 10 µM | 310,000 compounds, 0.45% hits;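 active = B-score, a plate-corrected calcium signal, over three deviations above library mean, with baseline fluorescence within five deviations of library mean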;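 note: RGS4 expression induced by doxycycline in cells with stable M3 receptor; B-score is computed from the integrated fluorescence ratio over baseline after carbachol; higher B-score means a larger calcium signal and so more RGS4 inhibition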
Target sequence (P49798 whole entry, looked up): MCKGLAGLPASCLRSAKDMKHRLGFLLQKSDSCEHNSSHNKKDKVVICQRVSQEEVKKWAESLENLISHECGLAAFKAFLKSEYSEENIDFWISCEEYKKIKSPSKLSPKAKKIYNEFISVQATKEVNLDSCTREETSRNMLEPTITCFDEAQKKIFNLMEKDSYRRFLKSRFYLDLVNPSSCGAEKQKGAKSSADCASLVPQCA
MrgX1 allo act: allosterically activates human MrgX1 receptor signaling. Q96LB2. MrgX1-HEK293, Fluo-4 calcium flux, FDSS; active compounds read high. B-score at 10 µM. 310,000 compounds, 0.63% hits;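 active = plate-corrected calcium response at least 3 library SD above typical, normal starting fluorescence, not activating the receptor alone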;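 note: compound read alongside a low EC10 to EC30 dose of BAM8-22 agonist; peak minus trough fluorescence over baseline measured at the second addition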
Target sequence (Q96LB2 whole entry, looked up): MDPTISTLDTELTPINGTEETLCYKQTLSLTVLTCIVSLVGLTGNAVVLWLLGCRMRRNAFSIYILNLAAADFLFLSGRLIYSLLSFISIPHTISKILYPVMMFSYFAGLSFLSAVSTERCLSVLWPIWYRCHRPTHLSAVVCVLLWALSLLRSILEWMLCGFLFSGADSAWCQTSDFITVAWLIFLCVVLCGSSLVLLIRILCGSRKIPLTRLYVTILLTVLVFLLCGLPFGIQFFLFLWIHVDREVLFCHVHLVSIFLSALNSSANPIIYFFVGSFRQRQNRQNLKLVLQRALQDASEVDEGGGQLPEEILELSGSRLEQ
MrgX1 agonist: activates human MrgX1 receptor signaling; Q96LB2; MrgX1-HEK293 cells, Fluo-4 calcium fluorescence, agonist mode; active compounds read high; B-score at 10 µM; 310,000 compounds, 0.44% hits; AID 588627;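 active = calcium response B-score plate-corrected fluorescence ratio at least 3 library SD, with starting fluorescence B-score inside 5 SD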
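Material: HEK293 cells stably expressing human MrgX1 receptor | Quantity: 15,000 cells per well | Times: Cells plated overnight, dye loaded 0.5 h 37 °C, 0.5 h room temperature | Measured by: Kinetic Fluo-4 NW fluorescence of intracellular calcium | Control set: Positive and negative controls per plate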
MrgX1 antagonist: human MrgX1 receptor antagonism, primary screen. Q96LB2. MRGX1-HEK293 calcium flux, Fluo-4, BAM8-22 antagonism; active compounds read low. B-score at 10 µM. 310,000 compounds, 1.3% hits. AID 588676;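 active = calcium-response B-score plate-corrected more than 3 library SD below zero, starting fluorescence within 5 deviations, no agonist response on first addition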;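 note: peak minus trough fluorescence over baseline after final BAM8-22 challenge near maximal dose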
RGS4 act: potentiators or activators of RGS4. HEK293 M3R/inducible RGS4, carbachol calcium flux Fluo4; active compounds read low. B-score at 10 µM. 310,000 compounds, 0.92% hits;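 active = B-score of the integrated calcium signal more than 4 SD below the library mean, with starting fluorescence not abnormally high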;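 note: negative B-score means reduced calcium response which marks RGS4 activation or potentiation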
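Test system: HEK293 cells with stable M3R and inducible RGS4; also added: carbachol at ECmax as muscarinic agonist stimulus; schedule: dye loading 30 min 37 °C, buffer rest 30 min RT; technique: kinetic calcium fluorescence imaging with Fluo4-AM dye, 2 µM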
PHOSPHO1 inh: PHOSPHO1 (human) inhibition | recombinant PHOSPHO1, absorbance phosphatase assay | inhibition, % at 13.3 µM | 290,000 compounds, 1.1% hits | Q8TCT1 | AID 1565; in the data active = inhibition above about 60%
Target sequence (Q8TCT1 whole entry, looked up): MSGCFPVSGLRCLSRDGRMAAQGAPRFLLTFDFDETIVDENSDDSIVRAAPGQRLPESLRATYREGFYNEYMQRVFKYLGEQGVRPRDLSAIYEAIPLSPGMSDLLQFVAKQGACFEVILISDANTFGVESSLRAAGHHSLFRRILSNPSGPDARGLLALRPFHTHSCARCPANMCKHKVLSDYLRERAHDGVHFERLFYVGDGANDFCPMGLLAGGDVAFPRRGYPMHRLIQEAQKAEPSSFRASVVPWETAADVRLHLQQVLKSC
MrgX1 ant reconf: human MrgX1 receptor antagonism, re-confirmation screen | shares compounds with MrgX1 antagonist | MrgX1-HEK293, BAM8-22 calcium flux, Fluo-4; active compounds read low | remaining BAM8-22 calcium response % of control (active compounds read low), % at 10 µM | AID 602420 | 2,300 compounds, 19% hits;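 active = remaining agonist calcium response no higher than 100% minus 3 SD of agonist-only control wells, with starting fluorescence near control levels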;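 note: agonist BAM8-22 given at a near maximal EC90 to ECmax level; peak minus minimum fluorescence divided by baseline after agonist addition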
HEK293 Ca flux: counter-screen for MrgX1 antagonists: effect in parental HEK293 cells; shares compounds with MrgX1 antagonist; Fluo-4 calcium fluorescence, FDSS; fluorescence ratio F(max-min)/F0 at 10 µM; 4,000 compounds, 2% hits; AID 624111;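 active = duplicate-averaged calcium fluorescence ratio at least three times the standard deviation of buffer wells, a nonspecific response in parental cells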
HEK293 Ca counter: MrgX1 allosteric activator counter-screen hit in parental HEK293 cells | 4,000 compounds, 0.4% hits | shares compounds with MrgX1 antagonist | AID 624114 | fluorescence ratio F(max-min)/F0 at 10 µM | parental HEK293 calcium flux, Fluo-4 fluorescence ratio; active compounds read high;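 active = calcium fluorescence ratio, averaged over duplicates, at least 3 SD of the buffer-well ratio, meaning a nonspecific response in receptor-free cells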;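 note: untransfected parental HEK293 lacking MrgX1 used as counterscreen for MrgX1 allosteric activators; fluorescence change taken during the second addition on a kinetic imager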
HEK293 Ca cntr2: MrgX1 activator counter-screen hit in parental HEK293 cells; shares compounds with MrgX1 antagonist; Fluo-4 calcium fluorescence (FDSS); active compounds read high; fluorescence ratio F(max-min)/F0 at 10 µM; 4,000 compounds, 8.7% hits;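 active = calcium fluorescence ratio at least three times the spread of buffer wells, meaning a non-specific response in parental cells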
Large screens that a line does not name were inactive (follow-up assays come after a bar, where shown). This is a sample that favours compounds with a hit; in the whole collection about 4.5% have one here.

O=S(=O)(c1ccc(F)cc1)N1CCC(N2CCCCCC2)CC1	MrgX1 antagonist -11 | MrgX1 ant reconf inactive | HEK293 Ca flux inactive | HEK293 Ca counter inactive | HEK293 Ca cntr2 inactive
O=C1c2cccc3c(N4CCCCC4)ccc(c23)C(=O)N1c1cccc(O)c1	MrgX1 antagonist -5.2 | MrgX1 ant reconf inactive | HEK293 Ca flux inactive | HEK293 Ca counter inactive | HEK293 Ca cntr2 inactive
CC(NC(=O)c1ccc(Br)s1)c1ccncc1 (stereo not drawn)	none
CC(C)c1ccc(C2CC(=O)N3CN(Cc4ccco4)CSC3=C2C#N)cc1 (stereo not drawn)	none
Cc1ccccc1C1C(C#N)=C2N=C(N)c3ccccc3N2C2=C1C(=O)CCC2 (stereo not drawn)	none
Cc1c(Cl)cccc1NC(=O)NCc1cccnc1	none
CSc1ccccc1C(=O)NC1CCCCC1	none
O=C(Cc1cccs1)Nc1nnc(SCC(=O)N2CCCCC2)s1	none
COc1ccc(NC(=S)NC(=O)C2CCCCC2)cc1	none
COc1cc2ccccc2cc1C(=O)NCCCN1CCOCC1	none (no result: PHOSPHO1 inh)
CCc1ccc(N(CC)C(=O)Cc2c(C(=O)O)n(C)c3ccccc23)cc1	MrgX1 antagonist -6.6 | MrgX1 ant reconf inactive | HEK293 Ca flux inactive | HEK293 Ca counter inactive | HEK293 Ca cntr2 inactive
CC(C)CC(C(=O)N1CCc2ccccc2C1)N1C(=O)c2ccccc2C1=O (stereo not drawn)	none
O=C(c1nc2ccc(Cl)cn2c1CN1CCC(O)CC1)N1CCc2ccccc2C1	MrgX1 antagonist -5.55 | MrgX1 ant reconf inactive | HEK293 Ca flux inactive | HEK293 Ca counter inactive | HEK293 Ca cntr2 inactive
COCCNC(=O)c1ccc2c3n(nc2c1)-c1ccc(C)cc1CO3	none
CNC(=S)NNC(=O)c1cccn(Cc2ccc(Cl)c(Cl)c2)c1=O	none
CCOC(=O)N1CCN(C(=O)c2ccc(Cl)nc2)CC1	none
O=[N+]([O-])c1cccc(CSc2nnc(Cc3ccccc3)n2-c2ccc(F)cc2)c1	none
Cc1nc2ccc(N)cc2s1	MrgX1 antagonist -5.63 | MrgX1 ant reconf inactive | HEK293 Ca flux inactive | HEK293 Ca counter inactive | HEK293 Ca cntr2 inactive
COc1ccc(S(=O)(=O)N2CCCCC2)cc1C(=O)N1CCCC1	MrgX1 antagonist -5.6 | MrgX1 ant reconf inactive | HEK293 Ca flux inactive | HEK293 Ca counter inactive | HEK293 Ca cntr2 inactive
O=C(NCCCN1CCOCC1)c1cc2ccccc2cc1O	MrgX1 antagonist -4.73 (no result: PHOSPHO1 inh) | MrgX1 ant reconf inactive | HEK293 Ca flux inactive | HEK293 Ca counter inactive | HEK293 Ca cntr2 inactive
O=C(CN(C1CCCCC1)S(=O)(=O)c1ccccc1)N1CCCC1	none
CN1CCN(C(=O)c2cnn(-c3ccccc3)c2NC(=O)c2cccs2)CC1	MrgX1 antagonist -5.86 | MrgX1 ant reconf inactive | HEK293 Ca flux inactive | HEK293 Ca counter inactive | HEK293 Ca cntr2 inactive
CCC(C)(C)NC(=O)CN(C(=O)CCC(=O)Nc1nccs1)c1ccc2c(c1)OCCO2	none
CCOC(=O)c1cnc2nc(C(F)(F)F)[nH]n2c1=O	MrgX1 antagonist -5.52 | MrgX1 ant reconf inactive | HEK293 Ca flux inactive | HEK293 Ca counter inactive | HEK293 Ca cntr2 inactive
Cc1ccccc1-c1nc2c3ccccc3nc(=S)n2[nH]1	none
CCOC(=O)CNC(=O)CSc1ncnc2c1cnn2-c1ccccc1	MrgX1 antagonist -6.1 | MrgX1 ant reconf inactive | HEK293 Ca flux inactive | HEK293 Ca counter inactive | HEK293 Ca cntr2 inactive
COc1ccc(CC(=O)NCc2cccs2)cc1	MrgX1 antagonist -6.6 | MrgX1 ant reconf inactive | HEK293 Ca flux inactive | HEK293 Ca counter inactive | HEK293 Ca cntr2 inactive
CCOc1ncccc1C(=O)OCC(=O)NCc1ccc2c(c1)OCO2	MrgX1 antagonist -4.9 | MrgX1 ant reconf inactive | HEK293 Ca flux inactive | HEK293 Ca counter inactive | HEK293 Ca cntr2 inactive
COc1ccc(NC2c3ccccc3C(=O)N2Cc2ccco2)cc1OC (stereo not drawn)	MrgX1 antagonist -5.36 | MrgX1 ant reconf inactive | HEK293 Ca flux inactive | HEK293 Ca counter inactive | HEK293 Ca cntr2 inactive
Cc1ccc(S(=O)(=O)N(C)C)cc1NC(=O)CSc1nc2ccccc2c(=O)n1CC1CCCO1 (stereo not drawn)	none
Cc1c(C)c2c(OCC(=O)Nc3ccc(CCO)cc3)cc3c(c2oc1=O)CCC(C)(C)O3	MrgX1 antagonist -6.19 | MrgX1 ant reconf inactive | HEK293 Ca flux inactive | HEK293 Ca counter inactive | HEK293 Ca cntr2 inactive
CCOC(=O)C1=C(C)Nc2nc(C)nn2C1c1ccc(OC)c(OC)c1 (stereo not drawn)	MrgX1 antagonist -6.74 | MrgX1 ant reconf inactive | HEK293 Ca flux inactive | HEK293 Ca counter inactive | HEK293 Ca cntr2 inactive
Cc1nn(C)cc1C1C2=C(CC(C)(C)CC2=O)N(c2ccccc2)C2=C1C(=O)CC(C)(C)C2	none
CCOc1c(OC)cccc1C1CC(=O)Nc2cc3c(cc21)OCCO3 (stereo not drawn)	MrgX1 antagonist -4.89 | MrgX1 ant reconf inactive | HEK293 Ca flux inactive | HEK293 Ca counter inactive | HEK293 Ca cntr2 inactive
[N-]=[N+]=NC[C@H](Cc1ccccc1)N1CC[C@@H](OCc2ccccc2)CCC1=O	none
Cc1c(C(=O)c2cccc(F)c2)c2ccccn2c1CCC#N	MrgX1 antagonist -10.3 | MrgX1 ant reconf 84.0% | HEK293 Ca flux inactive | HEK293 Ca counter inactive | HEK293 Ca cntr2 inactive
Cc1cc(OCC(=O)C(C)(C)C)c2c(-c3ccccc3)cc(=O)oc2c1	none
c1ccc(-c2nc(-c3ccncc3)no2)cc1	MrgX1 antagonist -7.6 | MrgX1 ant reconf inactive | HEK293 Ca flux inactive | HEK293 Ca counter inactive | HEK293 Ca cntr2 inactive
O=S1(=O)N=C2CCCCCN2C(c2ccccc2)N1 (stereo not drawn)	MrgX1 antagonist -4.6 | MrgX1 ant reconf 85% | HEK293 Ca flux inactive | HEK293 Ca counter inactive | HEK293 Ca cntr2 inactive
CC1CC(C)CN(C(=O)CSc2nnc(-c3ccco3)o2)C1 (stereo not drawn)	none
